Experimental data from ChEMBL document CHEMBL2331531, “Synthesis and biological evaluation of urea derivatives as highly potent and selective rho kinase inhibitors” (J Med Chem, 2013).

How the values were obtained:
[1] = molecular target: Rho-associated protein kinase 1 (Homo sapiens, UniProt Q13464); assay: Inhibition of ROCK1 (unknown origin) after 4 hrs by HTRF assay
Rattus norvegicus = assay: (§1) AUC in Sprague-Dawley rat at 1 mg/kg, iv by LC-MS/MS analysis; assay type: ADME, organism-based, Plasma; set-up: dose 1 mg/kg, route intravenous; conditions: in vivo
[2] = Oral bioavailability in Sprague-Dawley rat at 2 mg/kg by LC-MS/MS analysis; assay type: ADME, organism-based; conditions: in vivo
[3] = molecular target: Rho-associated protein kinase 2 (Homo sapiens, UniProt O75116); assay: Inhibition of ROCK2 (unknown origin) after 4 hrs by HTRF assay
[4] = Volume of distribution in Sprague-Dawley rat at 1 mg/kg, iv by LC-MS/MS analysis; assay type: ADME, organism-based; set-up: dose 1 mg/kg, route intravenous; conditions: in vivo
CYP2D6 = CYP2D6 (Homo sapiens, UniProt P10635); assay: Inhibition of CYP2D6 (unknown origin)-mediated bufuralol hydroxylation to 4'-Hydroxybufuralol at 10 uM relative to control; assay type: ADME; conditions: probe bufuralol
[5] = Half life in Sprague-Dawley rat at 1 mg/kg, iv by LC-MS/MS analysis; assay type: ADME, organism-based; set-up: dose 1 mg/kg, route intravenous; conditions: in vivo
CYP3A4 = CYP3A4 (Homo sapiens, UniProt P08684); assay: Inhibition of CYP3A4 (unknown origin)-mediated midazolam hydroxylation to 1'-Hydroxymidazolam at 10 uM relative to control; assay type: ADME; conditions: probe midazolam
[6] = Cmax in Sprague-Dawley rat at 1 mg/kg, iv by LC-MS/MS analysis; assay type: ADME, organism-based; set-up: dose 1 mg/kg, route intravenous; conditions: in vivo
CYP2C9 = CYP2C9 (Homo sapiens, UniProt P11712); assay: Inhibition of CYP2C9 (unknown origin)-mediated tolbutamide hydroxylation to hydroxy tolbutamide at 10 uM relative to control; assay type: ADME; conditions: probe tolbutamide
[7] = Inhibition of ROCK-mediated myosin light chain bisphosphorylation in rat A7R5 cells after 1 hr by fluorescence assay in presence of L-alpha-lysophosphatidic acid; assay type: cell-based
Method in brief: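 A7r5 cells in 20% FBS DMEM, plated 5000/well overnight, serum-starved 4 h in 0.05% FBS DMEM; compound 13333 nM to 18 nM final for 1 h, then 10 μM LPA 10 min; fixed, permeabilized, anti-ppMLC plus IR800 secondary; infrared scan, ppMLC signal normalized to TO-PRO-3 nuclear signal. IC50 as mean of two or more experiments.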

CYP1A2 = molecular target: T1, CYP1A2 (Homo sapiens, UniProt P05177); assay: Inhibition of CYP1A2 (unknown origin)-mediated phenaceten demethylation to acetaminophen at 10 uM relative to control; assay type: ADME; conditions: probe phenacetin (printed: phenaceten)
T1 sequence (P05177 whole entry): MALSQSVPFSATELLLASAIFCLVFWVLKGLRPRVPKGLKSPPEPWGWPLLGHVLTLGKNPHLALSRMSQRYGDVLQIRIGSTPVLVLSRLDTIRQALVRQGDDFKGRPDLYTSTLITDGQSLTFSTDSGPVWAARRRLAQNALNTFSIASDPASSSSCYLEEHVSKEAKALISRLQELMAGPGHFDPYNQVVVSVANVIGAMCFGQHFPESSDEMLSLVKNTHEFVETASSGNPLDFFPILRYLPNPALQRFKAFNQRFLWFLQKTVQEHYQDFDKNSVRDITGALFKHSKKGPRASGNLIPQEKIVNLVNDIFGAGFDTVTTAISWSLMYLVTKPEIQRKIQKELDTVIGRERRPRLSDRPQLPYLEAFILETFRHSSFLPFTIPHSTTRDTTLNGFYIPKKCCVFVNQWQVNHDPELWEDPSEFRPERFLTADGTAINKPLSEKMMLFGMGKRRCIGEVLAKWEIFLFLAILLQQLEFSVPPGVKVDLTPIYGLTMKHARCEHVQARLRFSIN

[8] = Inhibition of PKA (unknown origin) after 70 mins by luminescence assay; set-up: species or system Homo sapiens
[9] = Half life in human liver microsomes; assay type: ADME, Microsome
[10] = Clearance in Sprague-Dawley rat at 1 mg/kg, iv by LC-MS/MS analysis; assay type: ADME, organism-based; set-up: dose 1 mg/kg, route intravenous; conditions: in vivo
[11] = as §1; assay type: ADME, organism-based, Plasma; set-up: dose 1 mg/kg, route intravenous; conditions: Sprague-Dawley, plasma
[12] = molecular target: Serine/threonine-protein kinase MRCK alpha (Homo sapiens, UniProt Q5VT25); assay: Inhibition of MRCKalpha (unknown origin) using LCD-AKRRRRLSSLRA-NH2 as substrate after 75 mins by luminescence assay in presence of [33P]ATP
[13] = molecular target: Mitogen-activated protein kinase 10 (Homo sapiens, UniProt P53779); assay: Inhibition of JNK3 alpha1 (unknown origin) using biotinylated Flag-ATF2 as substrate after 15 mins by HTRF assay
MAP kinase p38 = MAP kinase p38 (Homo sapiens, UniProt O15264+Q15759+Q16539+P53778); assay: Inhibition of p38 (unknown origin) using biotinylated Flag-ATF2 as substrate after 30 mins by HTRF assay; assay type: protein assay
[14] = Aqueous solubility in potassium phosphate buffer at pH 5.5 after 24 hrs by HPLC analysis; assay type: physicochemical; conditions: pH 5.5, 24 h
Cytochrome P450 2D6 = Cytochrome P450 2D6 (Homo sapiens, UniProt P10635); assay: Inhibition of CYP2D6 (unknown origin)-mediated bufuralol hydroxylation to 4'-Hydroxybufuralol; assay type: ADME
Cytochrome P450 3A4 = Cytochrome P450 3A4 (Homo sapiens, UniProt P08684); assay: Inhibition of CYP3A4 (unknown origin)-mediated midazolam hydroxylation to 1'-Hydroxymidazolam; assay type: ADME
Cytochrome P450 2C9 = Cytochrome P450 2C9 (Homo sapiens, UniProt P11712); assay: Inhibition of CYP2C9 (unknown origin)-mediated tolbutamide hydroxylation to hydroxy tolbutamide; assay type: ADME
Cytochrome P450 1A2 = molecular target: T2, Cytochrome P450 1A2 (Homo sapiens, UniProt P05177); assay: Inhibition of CYP1A2 (unknown origin)-mediated phenaceten demethylation to acetaminophen; assay type: ADME
T2 sequence (P05177 whole entry): T1 sequence (P05177 whole entry)

Serine/threonine-protein kinase MRCK alpha, sequence (Q5VT25 whole entry): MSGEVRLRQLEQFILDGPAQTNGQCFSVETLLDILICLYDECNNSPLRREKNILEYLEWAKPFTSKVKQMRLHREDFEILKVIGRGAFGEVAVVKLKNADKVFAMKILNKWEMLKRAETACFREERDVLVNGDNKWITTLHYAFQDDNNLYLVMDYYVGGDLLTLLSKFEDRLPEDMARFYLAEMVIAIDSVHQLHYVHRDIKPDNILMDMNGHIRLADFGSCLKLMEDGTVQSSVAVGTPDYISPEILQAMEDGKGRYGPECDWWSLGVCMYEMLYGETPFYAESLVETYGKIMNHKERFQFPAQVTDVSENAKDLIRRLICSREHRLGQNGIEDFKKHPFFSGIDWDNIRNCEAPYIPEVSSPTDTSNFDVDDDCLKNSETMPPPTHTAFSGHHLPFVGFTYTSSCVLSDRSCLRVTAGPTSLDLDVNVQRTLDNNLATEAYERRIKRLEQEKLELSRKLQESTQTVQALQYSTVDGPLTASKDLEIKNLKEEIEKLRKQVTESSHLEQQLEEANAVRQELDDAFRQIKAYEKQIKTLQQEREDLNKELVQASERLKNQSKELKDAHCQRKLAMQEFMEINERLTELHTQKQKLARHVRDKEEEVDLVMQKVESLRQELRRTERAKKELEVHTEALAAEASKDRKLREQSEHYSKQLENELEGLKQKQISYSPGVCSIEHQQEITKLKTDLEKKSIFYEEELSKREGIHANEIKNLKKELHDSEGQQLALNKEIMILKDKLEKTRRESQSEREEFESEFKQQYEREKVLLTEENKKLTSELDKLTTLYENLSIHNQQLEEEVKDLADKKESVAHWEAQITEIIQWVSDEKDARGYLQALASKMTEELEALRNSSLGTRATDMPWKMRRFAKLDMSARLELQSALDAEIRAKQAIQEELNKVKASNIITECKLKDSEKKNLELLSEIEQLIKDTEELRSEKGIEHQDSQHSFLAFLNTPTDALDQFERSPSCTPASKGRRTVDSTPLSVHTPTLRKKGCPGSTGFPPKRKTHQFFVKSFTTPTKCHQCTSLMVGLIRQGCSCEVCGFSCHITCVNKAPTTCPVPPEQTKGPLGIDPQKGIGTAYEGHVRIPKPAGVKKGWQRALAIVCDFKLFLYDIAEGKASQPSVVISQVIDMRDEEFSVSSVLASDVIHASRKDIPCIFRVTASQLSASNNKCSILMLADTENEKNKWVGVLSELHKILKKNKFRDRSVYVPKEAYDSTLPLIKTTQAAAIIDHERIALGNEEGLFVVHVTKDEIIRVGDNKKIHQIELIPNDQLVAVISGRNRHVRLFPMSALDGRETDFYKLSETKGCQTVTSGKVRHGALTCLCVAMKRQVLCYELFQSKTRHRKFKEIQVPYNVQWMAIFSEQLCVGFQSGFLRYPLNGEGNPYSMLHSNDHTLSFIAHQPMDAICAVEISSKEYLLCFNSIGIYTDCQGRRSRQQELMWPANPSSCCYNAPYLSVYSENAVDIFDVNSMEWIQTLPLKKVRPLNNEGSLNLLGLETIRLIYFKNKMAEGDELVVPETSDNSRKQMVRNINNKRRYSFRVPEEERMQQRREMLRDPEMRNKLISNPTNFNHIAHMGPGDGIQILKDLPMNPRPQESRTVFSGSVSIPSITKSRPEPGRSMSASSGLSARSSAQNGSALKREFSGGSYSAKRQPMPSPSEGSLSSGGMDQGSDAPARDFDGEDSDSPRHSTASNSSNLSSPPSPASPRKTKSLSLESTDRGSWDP
Rho-associated protein kinase 2, sequence (O75116 whole entry): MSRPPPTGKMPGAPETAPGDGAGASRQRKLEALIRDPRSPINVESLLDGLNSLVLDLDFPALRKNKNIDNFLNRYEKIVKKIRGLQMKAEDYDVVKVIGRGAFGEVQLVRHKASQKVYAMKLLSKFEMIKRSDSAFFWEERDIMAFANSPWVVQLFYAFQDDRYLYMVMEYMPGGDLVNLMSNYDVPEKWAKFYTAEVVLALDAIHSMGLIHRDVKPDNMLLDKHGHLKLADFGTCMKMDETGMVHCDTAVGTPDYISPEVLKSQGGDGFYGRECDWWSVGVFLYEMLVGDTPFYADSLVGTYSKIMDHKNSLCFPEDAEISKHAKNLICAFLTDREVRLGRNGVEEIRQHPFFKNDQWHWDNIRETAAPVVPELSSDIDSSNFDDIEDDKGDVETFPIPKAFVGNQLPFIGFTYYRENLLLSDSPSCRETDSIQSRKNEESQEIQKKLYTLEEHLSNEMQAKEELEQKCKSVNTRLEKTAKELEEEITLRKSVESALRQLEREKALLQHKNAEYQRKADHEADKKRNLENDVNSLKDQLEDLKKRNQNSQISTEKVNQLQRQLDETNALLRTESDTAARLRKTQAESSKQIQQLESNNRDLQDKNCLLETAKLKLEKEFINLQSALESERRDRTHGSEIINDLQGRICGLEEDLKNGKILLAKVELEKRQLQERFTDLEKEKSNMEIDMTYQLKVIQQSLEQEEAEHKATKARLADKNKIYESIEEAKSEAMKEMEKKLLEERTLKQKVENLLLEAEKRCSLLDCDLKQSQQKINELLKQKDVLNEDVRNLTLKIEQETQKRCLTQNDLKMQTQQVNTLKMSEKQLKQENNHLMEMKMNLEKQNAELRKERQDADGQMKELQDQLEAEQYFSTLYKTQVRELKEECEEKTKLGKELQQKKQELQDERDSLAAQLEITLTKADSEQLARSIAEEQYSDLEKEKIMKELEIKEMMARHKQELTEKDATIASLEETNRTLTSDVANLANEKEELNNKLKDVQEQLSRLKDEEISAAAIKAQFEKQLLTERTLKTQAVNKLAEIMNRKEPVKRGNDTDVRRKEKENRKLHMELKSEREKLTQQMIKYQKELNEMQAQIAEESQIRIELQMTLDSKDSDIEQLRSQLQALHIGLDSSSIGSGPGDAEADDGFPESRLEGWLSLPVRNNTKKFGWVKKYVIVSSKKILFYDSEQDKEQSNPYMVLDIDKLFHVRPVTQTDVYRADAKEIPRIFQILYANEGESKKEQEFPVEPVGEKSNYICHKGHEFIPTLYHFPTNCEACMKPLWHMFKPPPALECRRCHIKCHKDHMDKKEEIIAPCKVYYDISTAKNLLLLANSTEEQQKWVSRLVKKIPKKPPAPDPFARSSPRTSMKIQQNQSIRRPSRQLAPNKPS
CYP3A4, sequence (P08684 whole entry): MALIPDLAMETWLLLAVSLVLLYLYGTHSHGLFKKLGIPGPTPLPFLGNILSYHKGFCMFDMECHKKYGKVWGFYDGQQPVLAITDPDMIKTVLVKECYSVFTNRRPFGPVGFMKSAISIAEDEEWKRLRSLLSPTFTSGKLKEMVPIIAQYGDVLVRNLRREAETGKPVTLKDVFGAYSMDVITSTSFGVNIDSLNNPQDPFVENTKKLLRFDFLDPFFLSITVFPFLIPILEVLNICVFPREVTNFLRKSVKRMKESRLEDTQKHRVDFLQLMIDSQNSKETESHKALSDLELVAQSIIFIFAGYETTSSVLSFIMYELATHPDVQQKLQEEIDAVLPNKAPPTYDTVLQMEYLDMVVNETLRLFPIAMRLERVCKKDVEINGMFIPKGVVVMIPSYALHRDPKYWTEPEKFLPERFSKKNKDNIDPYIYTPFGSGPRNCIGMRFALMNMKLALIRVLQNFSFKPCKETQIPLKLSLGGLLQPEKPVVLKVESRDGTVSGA
Cytochrome P450 3A4, sequence (P08684 whole entry): as above
Rho-associated protein kinase 1, sequence (Q13464 whole entry): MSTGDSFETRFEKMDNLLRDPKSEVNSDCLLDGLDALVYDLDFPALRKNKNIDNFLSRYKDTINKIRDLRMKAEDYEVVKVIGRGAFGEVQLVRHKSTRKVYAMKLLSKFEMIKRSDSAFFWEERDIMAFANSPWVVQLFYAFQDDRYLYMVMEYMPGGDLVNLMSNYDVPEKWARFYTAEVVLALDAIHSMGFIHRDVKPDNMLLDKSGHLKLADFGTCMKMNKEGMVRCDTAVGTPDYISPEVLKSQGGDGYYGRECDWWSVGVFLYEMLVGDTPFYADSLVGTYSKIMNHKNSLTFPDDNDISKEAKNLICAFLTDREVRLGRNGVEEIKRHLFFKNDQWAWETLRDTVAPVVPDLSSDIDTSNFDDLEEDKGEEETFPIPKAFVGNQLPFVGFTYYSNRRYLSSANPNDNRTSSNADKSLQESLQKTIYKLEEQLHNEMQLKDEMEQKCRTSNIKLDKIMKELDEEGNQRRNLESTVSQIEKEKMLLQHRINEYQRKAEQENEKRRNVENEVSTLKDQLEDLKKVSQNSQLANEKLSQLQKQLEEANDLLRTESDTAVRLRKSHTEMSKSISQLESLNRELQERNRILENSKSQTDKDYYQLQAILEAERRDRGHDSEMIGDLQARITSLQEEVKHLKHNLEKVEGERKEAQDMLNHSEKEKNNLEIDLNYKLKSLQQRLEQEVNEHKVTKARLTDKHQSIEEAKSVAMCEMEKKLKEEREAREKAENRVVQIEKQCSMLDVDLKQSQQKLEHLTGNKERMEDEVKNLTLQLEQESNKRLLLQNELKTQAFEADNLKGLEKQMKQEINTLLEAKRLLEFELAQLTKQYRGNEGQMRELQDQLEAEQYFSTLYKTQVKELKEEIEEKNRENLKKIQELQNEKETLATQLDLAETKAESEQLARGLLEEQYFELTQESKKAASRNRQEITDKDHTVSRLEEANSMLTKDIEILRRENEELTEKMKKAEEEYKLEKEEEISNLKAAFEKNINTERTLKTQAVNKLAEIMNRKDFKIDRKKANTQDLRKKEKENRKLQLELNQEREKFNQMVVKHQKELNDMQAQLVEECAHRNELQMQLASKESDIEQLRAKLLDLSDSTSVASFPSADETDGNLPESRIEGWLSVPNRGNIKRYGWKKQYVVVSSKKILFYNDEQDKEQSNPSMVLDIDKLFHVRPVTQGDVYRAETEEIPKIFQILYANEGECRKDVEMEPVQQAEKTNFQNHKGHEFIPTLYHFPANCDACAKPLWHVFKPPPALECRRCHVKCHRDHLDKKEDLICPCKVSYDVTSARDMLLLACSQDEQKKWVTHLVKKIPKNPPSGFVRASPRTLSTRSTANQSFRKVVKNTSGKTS

## O=C(Nc1ccc(-c2cn[nH]c2)cc1)N(CCO)Cc1ccccc1
[1]
  IC50: 33 nM
Rattus norvegicus
  AUC: 3.6 µM·h
[2]
  bioavailability: 46%
[3]
  IC50: 12 nM
[4]
  Vd: 1.9 L/kg
CYP2D6
  inhibition at 10 µM: 29%
[5]
  half-life: 1.9 h
CYP3A4
  inhibition at 10 µM: 15%
[6]
  Cmax: 1100 nM
CYP2C9
  inhibition at 10 µM: 93%
[7]
  IC50: 59 nM
CYP1A2
  inhibition at 10 µM: 9%
[8]
  IC50: 610 nM
[9]
  half-life: > 2 h

## O=C(Nc1ccc(-c2cn[nH]c2)cc1)NC(CCO)c1cccc(F)c1 (stereo not given)
[10]
  clearance: 4.9 mL/min/kg
[1]
  IC50: 10 nM
[11]
  AUC: 9.5 µM·h
[2]
  bioavailability: 28%
[3]
  IC50: 2 nM
[4]
  Vd: 0.7 L/kg
CYP2D6
  inhibition at 10 µM: 41%
[12]
  IC50: 6400 nM
[13]
  IC50: > 20000 nM
[5]
  half-life: 2.1 h
CYP3A4
  inhibition at 10 µM: 23%
[6]
  Cmax: 9200 nM
MAP kinase p38
  IC50: > 20000 nM
CYP2C9
  inhibition at 10 µM: 71%
[7]
  IC50: 32 nM
CYP1A2
  inhibition at 10 µM: -2%
[8]
  IC50: 580 nM
[9]
  half-life: > 2 h

## CCN(Cc1cccc(OC)c1)C(=O)Nc1ccc(-c2cn[nH]c2)cc1O[C@H]1CCN(C)C1
[10]
  clearance: 30 mL/min/kg
[1]
  IC50: 4 nM
[11]
  AUC: 1.3 µM·h
[2]
  bioavailability: 11%
[3]
  IC50: 1 nM
[4]
  Vd: 2.6 L/kg
CYP2D6
  inhibition at 10 µM: 83%
[12]
  IC50: 1550 nM
[14]
  solubility: soluble
[13]
  IC50: > 20000 nM
[5]
  half-life: 1 h
CYP3A4
  inhibition at 10 µM: 53%
[6]
  Cmax: 1100 nM
MAP kinase p38
  IC50: > 20000 nM
CYP2C9
  inhibition at 10 µM: 65%
CYP1A2
  inhibition at 10 µM: 9%
[8]
  IC50: 6700 nM

## COc1cccc(CN(CCO)C(=O)Nc2ccc(-c3cn[nH]c3)cc2)c1
[10]
  clearance: 11.2 mL/min/kg
[1]
  IC50: 6 nM
[11]
  AUC: 4.2 µM·h
[2]
  bioavailability: 51%
[3]
  IC50: 1 nM
[4]
  Vd: 1 L/kg
Cytochrome P450 2D6
  IC50: 40000 nM
Cytochrome P450 3A4
  IC50: 35000 nM
CYP2D6
  inhibition at 10 µM: 38%
[12]
  IC50: 4310 nM
[13]
  IC50: > 20000 nM
Cytochrome P450 2C9
  IC50: 2000 nM
[5]
  half-life: 1.6 h
CYP3A4
  inhibition at 10 µM: 37%
[6]
  Cmax: 3800 nM
Cytochrome P450 1A2
  IC50: > 100000 nM
MAP kinase p38
  IC50: > 20000 nM
CYP2C9
  inhibition at 10 µM: 95%
[7]
  IC50: 19 nM
CYP1A2
  inhibition at 10 µM: -23%
[8]
  IC50: 2990 nM
[9]
  half-life: 0.4 h

## COc1cccc(CN(CCN(C)C)C(=O)Nc2ccc(-c3cn[nH]c3)cc2)c1
[10]
  clearance: 176 mL/min/kg
[1]
  IC50: 6 nM
[11]
  AUC: 0.2 µM·h
[2]
  bioavailability: 10%
[3]
  IC50: 1 nM
[4]
  Vd: 14 L/kg
Cytochrome P450 2D6
  IC50: 3000 nM
Cytochrome P450 3A4
  IC50: 80000 nM
CYP2D6
  inhibition at 10 µM: 85%
[12]
  IC50: 8700 nM
[14]
  solubility: soluble
[13]
  IC50: > 20000 nM
Cytochrome P450 2C9
  IC50: 30000 nM
[5]
  half-life: 1 h
CYP3A4
  inhibition at 10 µM: 34%
[6]
  Cmax: 330 nM
Cytochrome P450 1A2
  IC50: > 100000 nM
MAP kinase p38
  IC50: > 20000 nM
CYP2C9
  inhibition at 10 µM: 35%
[7]
  IC50: 4 nM
CYP1A2
  inhibition at 10 µM: -29%
[8]
  IC50: 456 nM
[9]
  half-life: 0.567 h

## COc1cccc(CN(C)C(=O)Nc2ccc(-c3cn[nH]c3)cc2)c1
[10]
  clearance: 9.4 mL/min/kg
[1]
  IC50: 4 nM
[11]
  AUC: 5.9 µM·h
[2]
  bioavailability: 48%
[3]
  IC50: 1 nM
[4]
  Vd: 1.1 L/kg
Cytochrome P450 2D6
  IC50: > 100000 nM
Cytochrome P450 3A4
  IC50: > 100000 nM
CYP2D6
  inhibition at 10 µM: 45%
[12]
  IC50: 1850 nM
[13]
  IC50: > 20000 nM
Cytochrome P450 2C9
  IC50: 600 nM
[5]
  half-life: 1 h
CYP3A4
  inhibition at 10 µM: 27%
[6]
  Cmax: 2600 nM
Cytochrome P450 1A2
  IC50: > 100000 nM
MAP kinase p38
  IC50: > 20000 nM
CYP2C9
  inhibition at 10 µM: 96%
CYP1A2
  inhibition at 10 µM: 9%
[8]
  IC50: 1810 nM
[9]
  half-life: 0.383 h
